From ChEMBL document CHEMBL3774328, “Optimization by Molecular Fine Tuning of Dihydro-β-agarofuran Sesquiterpenoids as Reversers of P-Glycoprotein-Mediated Multidrug Resistance” (J Med Chem, 2016)
pKi: −log10 of the molar value.

Tests used:
[1] = target: T1, ATP-dependent translocase ABCB1 (Homo sapiens, UniProt P08183); test: Inhibition of human MDR1 expressed in mouse NIH/3T3 cells assessed as reduction in vinblastine IC50 at 3 uM by MTT assay; format: cell-based; settings: nih3t3, 3 µM
Procedure, shortened: (§1)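 Parental NIH-3T3 and MDR1-G185 cells were grown in DMEM with 10% iFBS. They were exposed to increasing DNM or VLB (up to 500 ng/mL) with or without compound at fixed 1, 3 or 10 μM. Growth was read by MTT, and IC50 came from a four-parameter logistic fit. Reversal index = IC50 without compound / IC50 with compound in MDR1 cells. Mean ± SD of two independent experiments in triplicate.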

[2] = target: T1, ATP-dependent translocase ABCB1; test: Inhibition of human MDR1 expressed in mouse NIH/3T3 cells assessed as reduction in daunomycin IC50 at 3 uM by MTT assay; format: cell-based; settings: nih3t3, 3 µM; procedure, shortened: as §1
[3] = Intrinsic cytotoxicity against mouse NIH/3T3 cells by MTT assay; format: cell-based, NIH3T3
Procedure, shortened: (§2)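 Intrinsic cytotoxicity was measured by MTT in parental NIH-3T3 and MDR1-G185 cells. CC50 came from a four-parameter logistic fit. The top tested concentration was 60 μM, limited by DMSO toxicity, and growth at 60 μM is given as % of untreated control. Mean ± SD of three independent experiments in duplicate.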

[4] = Intrinsic cytotoxicity against mouse NIH/3T3 cells transfected with human MDR1 by MTT assay; format: ADME, cell-based, NIH3T3; procedure, shortened: as §2
[5] = target: T1, ATP-dependent translocase ABCB1; test: Inhibition of human MDR1 expressed in mouse NIH/3T3 cells assessed as reduction in daunomycin IC50 at 1 uM by MTT assay; format: cell-based; settings: nih3t3, 1 µM
Procedure, shortened: as §1, with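 “fit.” for “fit. Reversal index = IC50 without compound / IC50 with compound in MDR1 cells.”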

[6] = Intrinsic cytotoxicity against mouse NIH/3T3 cells assessed as cell growth at 60 uM by MTT assay; format: cell-based, NIH3T3; settings: read-out: Activity; procedure, shortened: as §2
[7] = target: T1, ATP-dependent translocase ABCB1; test: Inhibition of human MDR1 expressed in mouse NIH/3T3 cells assessed as reduction in daunomycin IC50 at 10 uM by MTT assay; format: cell-based; settings: nih3t3, 10 µM; procedure, shortened: as §1
[8] = target: T1, ATP-dependent translocase ABCB1; test: Inhibition of human MDR1 expressed in mouse NIH/3T3 cells assessed as inhibition of daunomycin efflux incubated for 30 mins by flow cytometry; format: cell-based, NIH3T3
Procedure, shortened: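 Ki for DNM efflux. MDR1-G185 NIH-3T3 cells were incubated 30 min at 37 °C with DNM (2 μM) and varying compound concentrations, then read by flow cytometry. Fluorescence was converted to % P-gp inhibition, normalized to cells treated with 5 mM sodium orthovanadate (100%). Ki was fitted from I = (Imax × S)/(Ki + S). Mean ± SD of three independent experiments in triplicate.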

[9] = target: T1, ATP-dependent translocase ABCB1; test: Inhibition of human MDR1 expressed in mouse NIH/3T3 cells assessed as reduction in vinblastine IC50 at 1 uM by MTT assay; format: cell-based; settings: nih3t3, 1 µM; procedure, shortened: as §1
[10] = target: T1, ATP-dependent translocase ABCB1; test: Inhibition of human MDR1 expressed in mouse NIH/3T3 cells assessed as daunomycin retention at 10 uM incubated for 30 mins by flow cytometry; format: cell-based; parameters: scale not given: the % may be the effect or the level left; settings: nih3t3, 0.5 h
Procedure, shortened: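 DNM retention by flow cytometry. MDR1-G185 NIH-3T3 cells in log phase were seeded 24 h before at 10^5 cells/well. They were incubated 30 min at 37 °C in DMEM + 10% iFBS with DNM (2 μM), with or without compound (10 μM). Cells were then washed twice in ice-cold PBS, trypsinized and read immediately for single-cell fluorescence.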

[11] = target: T1, ATP-dependent translocase ABCB1; test: Inhibition of human MDR1 expressed in mouse NIH/3T3 cells assessed as reduction in vinblastine IC50 at 10 uM by MTT assay; format: cell-based; settings: nih3t3, 10 µM; procedure, shortened: as §1
[12] = target: T1, ATP-dependent translocase ABCB1; test: Potency index, ratio of vinblastine reversal index to compound reversal index for human MDR1 expressed in mouse NIH/3T3 cells at 3 uM; format: cell-based; settings: nih/3t3, 3 µM
[13] = Intrinsic cytotoxicity against mouse NIH/3T3 cells transfected with human MDR1 assessed as cell growth at 60 uM by MTT assay; format: ADME, cell-based, NIH3T3; settings: read-out: Activity; procedure, shortened: as §2
[14] = target: T1, ATP-dependent translocase ABCB1; test: Potency index, ratio of daunomycin reversal index to compound reversal index for human MDR1 expressed in mouse NIH/3T3 cells at 1 uM; format: cell-based; settings: nih/3t3, 1 µM
Procedure, shortened: (§3)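 Each RI comes from the MTT dose-response of DNM or VLB (up to 500 ng/mL), with or without modulator.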

[15] = target: T1, ATP-dependent translocase ABCB1; test: Potency index, ratio of vinblastine reversal index to compound reversal index for human MDR1 expressed in mouse NIH/3T3 cells at 1 uM; format: cell-based; settings: nih/3t3, 1 µM; procedure, shortened: as §3

T1 sequence (P08183 whole entry): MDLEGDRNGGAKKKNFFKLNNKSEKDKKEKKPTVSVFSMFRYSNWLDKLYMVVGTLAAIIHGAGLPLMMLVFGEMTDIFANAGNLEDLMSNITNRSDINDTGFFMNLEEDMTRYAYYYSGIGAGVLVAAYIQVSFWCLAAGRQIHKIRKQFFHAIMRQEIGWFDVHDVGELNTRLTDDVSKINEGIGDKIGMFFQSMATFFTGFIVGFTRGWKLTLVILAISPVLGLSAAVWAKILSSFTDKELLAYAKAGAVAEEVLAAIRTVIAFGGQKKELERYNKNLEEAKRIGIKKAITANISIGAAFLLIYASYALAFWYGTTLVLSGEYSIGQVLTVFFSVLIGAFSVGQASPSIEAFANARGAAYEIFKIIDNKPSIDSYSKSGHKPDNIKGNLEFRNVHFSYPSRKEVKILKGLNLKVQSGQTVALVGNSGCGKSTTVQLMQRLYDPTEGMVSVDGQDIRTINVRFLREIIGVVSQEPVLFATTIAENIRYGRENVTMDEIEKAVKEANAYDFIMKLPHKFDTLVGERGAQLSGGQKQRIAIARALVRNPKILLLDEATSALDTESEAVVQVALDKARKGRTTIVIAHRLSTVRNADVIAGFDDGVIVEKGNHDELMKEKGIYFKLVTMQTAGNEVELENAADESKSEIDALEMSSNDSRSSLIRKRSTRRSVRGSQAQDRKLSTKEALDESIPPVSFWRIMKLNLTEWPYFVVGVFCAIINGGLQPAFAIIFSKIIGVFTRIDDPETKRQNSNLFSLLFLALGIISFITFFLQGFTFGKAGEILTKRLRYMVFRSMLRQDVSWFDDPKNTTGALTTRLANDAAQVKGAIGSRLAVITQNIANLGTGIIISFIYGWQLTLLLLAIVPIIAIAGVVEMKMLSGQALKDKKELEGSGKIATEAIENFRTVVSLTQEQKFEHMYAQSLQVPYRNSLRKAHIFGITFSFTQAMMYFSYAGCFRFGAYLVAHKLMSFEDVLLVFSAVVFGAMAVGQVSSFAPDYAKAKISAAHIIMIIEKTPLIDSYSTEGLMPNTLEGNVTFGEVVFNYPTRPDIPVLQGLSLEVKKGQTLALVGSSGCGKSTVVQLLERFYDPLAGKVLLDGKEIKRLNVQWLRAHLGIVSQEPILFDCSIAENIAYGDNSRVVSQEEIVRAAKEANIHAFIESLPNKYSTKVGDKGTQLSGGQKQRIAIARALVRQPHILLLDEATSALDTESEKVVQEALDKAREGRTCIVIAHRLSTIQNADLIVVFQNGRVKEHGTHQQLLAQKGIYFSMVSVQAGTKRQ

SMILES: CC(=O)O[C@H]1CC[C@](C)(OC(C)=O)[C@]23OC(C)(C)[C@H]([C@H](OC(=O)/C=C/c4ccccc4)[C@H](OC(=O)c4ccccc4)[C@]12C)[C@H]3OC(C)=O
- fold change (FC) [1]: 58.2
- fold change (FC) [2]: 10.3
- CC50 [3]: > 60 µM
- CC50 [4]: 51.6 µM
- fold change (FC) [5]: 6.9
- viability at 60 µM [6]: 68.1%
- fold change (FC) [7]: 15.2
- pKi [8]: 6.28
- fold change (FC) [9]: 21.2
- Activity [10]: 85%
- fold change (FC) [11]: 91.7
- Ratio [12]: 2

SMILES: COc1ccc(CCN(C)CCCC(C#N)(c2ccc(OC)c(OC)c2)C(C)C)cc1OC (configuration not stated)
- fold change (FC) [1]: 27.8
- fold change (FC) [2]: 6.2
- viability at 60 µM [13]: 76.9%
- CC50 [4]: > 60 µM
- fold change (FC) [7]: 10.8
- fold change (FC) [9]: 8.7
- fold change (FC) [11]: 129.9

SMILES: CC(=O)O[C@H]1CC[C@](C)(O)[C@]23OC(C)(C)[C@H]([C@H](OC(=O)/C=C/c4ccccc4)[C@H](OC(=O)c4ccccc4)[C@]12C)[C@H]3O
- fold change (FC) [1]: 30.3
- fold change (FC) [2]: 9.1
- CC50 [3]: 26.1 µM
- CC50 [4]: 25.5 µM
- fold change (FC) [5]: 5.6
- fold change (FC) [7]: 15.1
- pKi [8]: 6.55
- fold change (FC) [9]: 23.7
- Activity [10]: 83%
- fold change (FC) [11]: 86.6

SMILES: CC(=O)O[C@H]1CC[C@](C)(O)[C@]23OC(C)(C)[C@H]([C@H](OC(=O)/C=C/c4ccccc4)[C@H](OC(=O)c4ccccc4)[C@]12C)[C@H]3OC(=O)c1cnccn1
- fold change (FC) [1]: 8.8
- fold change (FC) [2]: 4
- CC50 [3]: > 60 µM
- viability at 60 µM [13]: 86.2%
- CC50 [4]: > 60 µM
- fold change (FC) [5]: 2.3
- viability at 60 µM [6]: 66.3%
- fold change (FC) [7]: 9
- pKi [8]: 5.76
- fold change (FC) [9]: 3.7
- fold change (FC) [11]: 20.6

SMILES: CC(=O)O[C@H]1CC[C@]2(C)O[C@@H]3[C@H]4[C@H](OC(=O)/C=C/c5ccccc5)[C@H](OC(=O)c5ccccc5)[C@@]1(C)[C@]32OC4(C)C
- fold change (FC) [1]: 75.8
- fold change (FC) [2]: 8.7
- CC50 [3]: 29.4 µM
- CC50 [4]: 27.9 µM
- fold change (FC) [5]: 5.9
- fold change (FC) [7]: 15.6
- pKi [8]: 6.30
- fold change (FC) [9]: 15.2
- fold change (FC) [11]: 125.2
- Ratio [12]: 2

SMILES: CC(=O)O[C@H]1CC[C@](C)(O)[C@]23OC(C)(C)[C@H]([C@H](OC(=O)/C=C/c4ccccc4)[C@H](OC(=O)c4ccccc4)[C@]12C)[C@H]3OS(C)(=O)=O
- fold change (FC) [1]: 86.6
- fold change (FC) [2]: 11.1
- CC50 [3]: > 60 µM
- CC50 [4]: 31.7 µM
- fold change (FC) [5]: 7
- viability at 60 µM [6]: 69.1%
- fold change (FC) [7]: 16.3
- pKi [8]: 6.22
- fold change (FC) [9]: 18.5
- Activity [10]: 83%
- fold change (FC) [11]: 149.2
- Ratio [12]: 2

SMILES: CC(=O)O[C@H]1CC[C@](C)(O)[C@]23OC(C)(C)[C@H]([C@H](OC(=O)/C=C/c4ccccc4)[C@H](OC(=O)c4ccccc4)[C@]12C)[C@H]3OC(=O)CCC(=O)N(C(=O)NC1CCCCC1)C1CCCCC1
- fold change (FC) [1]: 36.1
- Ratio [14]: 3
- fold change (FC) [2]: 19.5
- CC50 [3]: 56.4 µM
- Ratio [15]: 3
- viability at 60 µM [13]: 72.8%
- CC50 [4]: > 60 µM
- fold change (FC) [5]: 15.8
- fold change (FC) [7]: 24.9
- pKi [8]: 6.72
- fold change (FC) [9]: 27.4
- fold change (FC) [11]: 90

SMILES: CCC(=O)O[C@@H]1[C@H]2[C@H](OC(=O)/C=C/c3ccccc3)[C@H](OC(=O)c3ccccc3)[C@]3(C)[C@@H](OC(C)=O)CC[C@](C)(O)[C@@]13OC2(C)C
- fold change (FC) [1]: 69
- Ratio [14]: 3
- fold change (FC) [2]: 11.5
- CC50 [3]: > 60 µM
- CC50 [4]: 24.9 µM
- fold change (FC) [5]: 10.8
- viability at 60 µM [6]: 68.6%
- fold change (FC) [7]: 12.4
- pKi [8]: 6.27
- fold change (FC) [9]: 19.1
- fold change (FC) [11]: 110.9
- Ratio [12]: 2

SMILES: CC(=O)O[C@H]1CC[C@](C)(O)[C@]23OC(C)(C)[C@H]([C@H](OC(=O)/C=C/c4ccccc4)[C@H](OC(=O)c4ccccc4)[C@]12C)[C@H]3OC(=O)N(C)C
- fold change (FC) [1]: 37.7
- Ratio [14]: 3
- fold change (FC) [2]: 13.9
- CC50 [3]: 56.3 µM
- CC50 [4]: 24 µM
- fold change (FC) [5]: 11.8
- fold change (FC) [7]: 16.3
- pKi [8]: 5.92
- fold change (FC) [9]: 11.2
- fold change (FC) [11]: 90.2

SMILES: CC(=O)O[C@H]1CC[C@](C)(O)[C@]23OC(C)(C)[C@H]([C@H](OC(=O)/C=C/c4ccccc4)[C@H](OC(=O)c4ccccc4)[C@]12C)[C@H]3OC(=O)c1cccnc1
- fold change (FC) [1]: 56
- Ratio [14]: 3
- fold change (FC) [2]: 14.7
- CC50 [3]: > 60 µM
- CC50 [4]: 32.6 µM
- fold change (FC) [5]: 11.8
- viability at 60 µM [6]: 67.7%
- fold change (FC) [7]: 16.1
- pKi [8]: 6.89
- fold change (FC) [9]: 17.4
- fold change (FC) [11]: 113.5
- Ratio [12]: 2

SMILES: CC(=O)O[C@H]1CC[C@](C)(O)[C@]23OC(C)(C)[C@H]([C@H](OC(=O)/C=C/c4ccccc4)[C@H](OC(=O)c4ccccc4)[C@]12C)[C@H]3OC(C)=O
- CC50 [3]: 26.3 µM
- CC50 [4]: 18.3 µM
- pKi [8]: 6.54
- Activity [10]: 83%

SMILES: CC(=O)O[C@H]1CC[C@](C)(OC(=O)CNCC(C)C)[C@]23OC(C)(C)[C@H]([C@H](OC(=O)/C=C/c4ccccc4)[C@H](OC(=O)c4ccccc4)[C@]12C)[C@H]3OC(C)=O
- fold change (FC) [1]: 49.1
- Ratio [14]: 3
- fold change (FC) [2]: 15.1
- CC50 [3]: 37.3 µM
- CC50 [4]: 34.6 µM
- fold change (FC) [5]: 10
- fold change (FC) [7]: 22.2
- pKi [8]: 6.20
- fold change (FC) [9]: 20.6
- fold change (FC) [11]: 82.9
